Data reported in ChEMBL document CHEMBL5724801, “EUbOPEN Chemogenomics Library - Multiplex” (2024).
Where “and” joins values, the source holds several entries; their conditions need not be identical. Equal entries are not always repeated.

Tested on: Fibroblast
Assay: Multiplex assay against human fibroblast
Type: toxicity, cell-based
Procedure, shortened: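 With compound added, live cells were imaged on a CQ1 microscope at 37°C and 5% CO2; staining with Hoechst33342, BioTracker Green Microtubule Cytoskeleton Dye, MitoTracker Red and Annexin V Alexa Fluor 680 had been done at seeding. The CellPathfinder machine-learning gating scheme split cells into Hoechst high-intensity objects or normal cells, normal cells into healthy, pyknosed or fragmented nuclei, and pyknosed cells into mitotic or apoptotic. The tubulin, mitochondrial-mass and membrane-permeability phenotypes are per cents of healthy-nucleus cells.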

[1] = 12 h, 1 µM, compound concentration 1 uM
[2] = 12 h, 10 µM, compound concentration 10 uM
[3] = 24 h, 1 µM, compound concentration 1 uM
[4] = 24 h, 10 µM, compound concentration 10 uM
[5] = 48 h, 1 µM, compound concentration 1 uM
[6] = 48 h, 10 µM, compound concentration 10 uM

For `CN(C)C(=O)Cn1cc(-c2ccc(-c3cncc4ccccc34)cc2)cn1`, the “Population Apoptotic (%)” value [1] was 47% and 32%, the “Population Healthy Nuclei (%)” value [1] was 72% and 46% and the “Population Hoechst High Intensity Objects (%)” value [1] was 0% and 5%. The “Population Membrane Permeable-Phenotype (%)” value [1] was 0% and 5%, the “Population Mitochondria Different-Phenotype (%)” value [1] was 5% and 2% and the “Population Mitotic Cells (%)” value [1] was 52% and 67%. For the same compound, the “Population Normal (%)” value [1] was 100% and 94%, the “Population Pyknosed Nuclei (%)” value [1] was 16% and 20% and the “Population Tubulin-Different-Phenotype (%)” value [1] was 31% and 54%. For the same compound, the “Total Cell Count” value [1] was 139 and 161, the “Population Apoptotic (%)” value [2] was 33% and the “Population Healthy Nuclei (%)” value [2] was 69% and 42%. For the same compound, the “Population Hoechst High Intensity Objects (%)” value [2] was 4% and 9%, the “Population Mitochondria Different-Phenotype (%)” value [2] was 12% and 5% and the “Population Mitotic Cells (%)” value [2] was 66%. For the same compound, the “Population Normal (%)” value [2] was 95% and 90%, the “Population Pyknosed Nuclei (%)” value [2] was 16% and the “Population Tubulin-Different-Phenotype (%)” value [2] was 52% and 81%. The “Total Cell Count” value [2] was 113 and 98, the “Population Apoptotic (%)” value [3] was 47% and 48% and the “Population Healthy Nuclei (%)” value [3] was 73% and 38%. The “Population Hoechst High Intensity Objects (%)” value [3] was 5%, the “Population Membrane Permeable-Phenotype (%)” value [3] was 0% and 7% and the “Population Mitochondria Different-Phenotype (%)” value [3] was 3% and 5%. For the same compound, the “Population Mitotic Cells (%)” value [3] was 52% and 51%, the “Population Normal (%)” value [3] was 94% and the “Population Pyknosed Nuclei (%)” value [3] was 14% and 20%. For the same compound, the “Population Tubulin-Different-Phenotype (%)” value [3] was 37% and 61%, the “Total Cell Count” value [3] was 137 and 156 and the “Population Apoptotic (%)” value [4] was 50% and 41%. The “Population Fragmented Nuclei (%)” value [4] was 20% and 41%, the “Population Healthy Nuclei (%)” value [4] was 62% and 43% and the “Population Hoechst High Intensity Objects (%)” value [4] was 8% and 5%. For the same compound, the “Population Membrane Permeable-Phenotype (%)” value [4] was 0% and 11%, the “Population Mitochondria Different-Phenotype (%)” value [4] was 12% and 8% and the “Population Mitotic Cells (%)” value [4] was 50% and 58%. The “Population Normal (%)” value [4] was 91% and 94%, the “Population Pyknosed Nuclei (%)” value [4] was 17% and 15% and the “Population Tubulin-Different-Phenotype (%)” value [4] was 59% and 85%. The “Total Cell Count” value [4] was 113 and 85, the “Population Apoptotic (%)” value [5] was 76% and 44% and the “Population Fragmented Nuclei (%)” value [5] was 21% and 36%. For the same compound, the “Population Healthy Nuclei (%)” value [5] was 65% and 40%, the “Population Hoechst High Intensity Objects (%)” value [5] was 6% and 7% and the “Population Membrane Permeable-Phenotype (%)” value [5] was 3% and 5%. The “Population Mitochondria Different-Phenotype (%)” value [5] was 8% and 7%, the “Population Mitotic Cells (%)” value [5] was 23% and 55% and the “Population Normal (%)” value [5] was 93% and 92%. For the same compound, the “Population Pyknosed Nuclei (%)” value [5] was 12% and 22%, the “Population Tubulin-Different-Phenotype (%)” value [5] was 57% and 77% and the “Total Cell Count” value [5] was 144 and 141. For the same compound, the “Population Fragmented Nuclei (%)” value [6] was 24% and 47%, the “Population Healthy Nuclei (%)” value [6] was 54% and 44% and the “Population Hoechst High Intensity Objects (%)” value [6] was 9% and 0%. The “Population Membrane Permeable-Phenotype (%)” value [6] was 0% and 8%, the “Population Mitochondria Different-Phenotype (%)” value [6] was 20% and 13% and the “Population Normal (%)” value [6] was 90% and 99%. For the same compound, the “Population Pyknosed Nuclei (%)” value [6] was 20% and 7%, the “Population Tubulin-Different-Phenotype (%)” value [6] was 55% and 73% and the “Total Cell Count” value [6] was 117 and 102.
With `Cc1cccc(NC(=O)CN2CCC(c3ccccn3)CC2)c1.Cl.Cl` the “Population Apoptotic (%)” value [1] was 47% and 33%, the “Population Fragmented Nuclei (%)” value [1] was 16% and 25% and the “Population Healthy Nuclei (%)” value [1] was 70% and 55%. The “Population Hoechst High Intensity Objects (%)” value [1] was 4% and 6%, the “Population Membrane Permeable-Phenotype (%)” value [1] was 0% and 2% and the “Population Mitochondria Different-Phenotype (%)” value [1] was 6% and 5%. The “Population Mitotic Cells (%)” value [1] was 52% and 66%, the “Population Normal (%)” value [1] was 95% and 93% and the “Population Pyknosed Nuclei (%)” value [1] was 12% and 19%. The “Population Tubulin-Different-Phenotype (%)” value [1] was 34% and 35%, the “Total Cell Count” value [1] was 140 and 232 and the “Population Apoptotic (%)” value [2] was 59% and 34%. The “Population Healthy Nuclei (%)” value [2] was 78% and 30%, the “Population Hoechst High Intensity Objects (%)” value [2] was 10% and 2% and the “Population Membrane Permeable-Phenotype (%)” value [2] was 1% and 6%. The “Population Mitochondria Different-Phenotype (%)” value [2] was 7% and 10%, the “Population Mitotic Cells (%)” value [2] was 40% and 65% and the “Population Normal (%)” value [2] was 89% and 98%. The “Population Pyknosed Nuclei (%)” value [2] was 13% and 23%, the “Population Tubulin-Different-Phenotype (%)” value [2] was 36% and 56% and the “Total Cell Count” value [2] was 229 and 100. For the same compound, the “Population Apoptotic (%)” value [3] was 50% and 40%, the “Population Fragmented Nuclei (%)” value [3] was 18% and 26% and the “Population Healthy Nuclei (%)” value [3] was 70% and 53%. The “Population Hoechst High Intensity Objects (%)” value [3] was 2% and 4%, the “Population Membrane Permeable-Phenotype (%)” value [3] was 0% and 4% and the “Population Mitochondria Different-Phenotype (%)” value [3] was 8% and 6%. For the same compound, the “Population Mitotic Cells (%)” value [3] was 50% and 59%, the “Population Normal (%)” value [3] was 97% and 95% and the “Population Pyknosed Nuclei (%)” value [3] was 10% and 19%. The “Population Tubulin-Different-Phenotype (%)” value [3] was 25% and 30%, the “Total Cell Count” value [3] was 134 and 239 and the “Population Apoptotic (%)” value [4] was 64% and 42%. The “Population Healthy Nuclei (%)” value [4] was 81% and 34%, the “Population Hoechst High Intensity Objects (%)” value [4] was 7% and 0% and the “Population Membrane Permeable-Phenotype (%)” value [4] was 0% and 11%. For the same compound, the “Population Mitochondria Different-Phenotype (%)” value [4] was 11%, the “Population Mitotic Cells (%)” value [4] was 35% and 57% and the “Population Normal (%)” value [4] was 92% and 100%. The “Population Tubulin-Different-Phenotype (%)” value [4] was 38% and 50%, the “Total Cell Count” value [4] was 217 and 105 and the “Population Apoptotic (%)” value [5] was 80% and 60%. For the same compound, the “Population Fragmented Nuclei (%)” value [5] was 25% and 31%, the “Population Healthy Nuclei (%)” value [5] was 63% and 55% and the “Population Hoechst High Intensity Objects (%)” value [5] was 3%. The “Population Membrane Permeable-Phenotype (%)” value [5] was 1% and 4%, the “Population Mitochondria Different-Phenotype (%)” value [5] was 3% and the “Population Mitotic Cells (%)” value [5] was 20% and 39%. The “Population Normal (%)” value [5] was 96%, the “Population Pyknosed Nuclei (%)” value [5] was 11% and 12% and the “Population Tubulin-Different-Phenotype (%)” value [5] was 28% and 35%. The “Total Cell Count” value [5] was 138 and 229, the “Population Apoptotic (%)” value [6] was 76% and 28% and the “Population Healthy Nuclei (%)” value [6] was 75% and 39%. For the same compound, the “Population Hoechst High Intensity Objects (%)” value [6] was 7% and 1%, the “Population Membrane Permeable-Phenotype (%)” value [6] was 2% and the “Population Normal (%)” value [6] was 92% and 98%. The “Population Pyknosed Nuclei (%)” value [6] was 7% and 6%, the “Population Tubulin-Different-Phenotype (%)” value [6] was 44% and 61% and the “Total Cell Count” value [6] was 238 and 109.
